Measurements published in ChEMBL document CHEMBL3244009, “Potential steroidal antiestrogens” (1977).

Assays:
[1] = biological target: T1, Estrogen receptor (Mus musculus) (UniProt P19785); assay: Displacement of [6,7-3H]-17beta-estadiol from estrogen receptor in Tuck No. 1 mouse uterine cytosol at 1000 molar ratio of compound/radioligand incubated 15 mins prior to radioligand addition measured after 1 hr by liquid scintillation counting relative to control; conditions: Uterus
T1 sequence (whole entry): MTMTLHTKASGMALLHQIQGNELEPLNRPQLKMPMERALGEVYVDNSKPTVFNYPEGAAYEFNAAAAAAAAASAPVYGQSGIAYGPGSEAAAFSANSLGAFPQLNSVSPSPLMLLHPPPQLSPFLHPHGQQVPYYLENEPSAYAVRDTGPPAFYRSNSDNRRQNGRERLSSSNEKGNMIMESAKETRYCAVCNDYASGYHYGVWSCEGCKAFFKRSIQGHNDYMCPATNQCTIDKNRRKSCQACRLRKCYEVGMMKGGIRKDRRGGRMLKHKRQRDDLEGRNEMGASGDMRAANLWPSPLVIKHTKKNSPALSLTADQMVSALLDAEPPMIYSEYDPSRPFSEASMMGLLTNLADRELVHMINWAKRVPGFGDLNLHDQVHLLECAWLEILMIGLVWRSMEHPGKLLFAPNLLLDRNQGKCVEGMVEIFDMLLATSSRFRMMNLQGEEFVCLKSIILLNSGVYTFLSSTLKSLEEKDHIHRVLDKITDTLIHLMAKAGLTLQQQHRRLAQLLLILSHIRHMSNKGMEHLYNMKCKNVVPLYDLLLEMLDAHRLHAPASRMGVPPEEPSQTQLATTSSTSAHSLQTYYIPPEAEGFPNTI
Procedure, shortened: (§1)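 Uterine cytosol is the 105 000g, 1 h, 4-5 °C supernatant of homogenates from mice ovariectomized one week earlier, prepared in Tris 0.01 M pH 7.4 with EDTA and DTT. Compound is preincubated with cytosol 15 min at 5-7 °C, then [6,7-3H]-estradiol (0.5 × 10^-12 g mol) is added for 1 h. Samples are run on 10-30% sucrose gradients. Inhibition is calculated from 8S-peak cpm normalized to total cpm versus control.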

[2] = biological target: T1, Estrogen receptor (Mus musculus); assay: Displacement of [6,7-3H]-17beta-estadiol from estrogen receptor in Tuck No. 1 mouse uterine cytosol at 100 molar ratio of compound/radioligand incubated 15 mins prior to radioligand addition measured after 1 hr by liquid scintillation counting relative to control; conditions: Uterus; procedure, shortened: as §1
Mus musculus [3] = assay: Antiestrogenic activity in immature Tuck No. 1 mouse assessed as reduction of 17beta-estradiol-induced mean uterine weight at 1000 molar ratio of compound/17beta-estradiol, sc qd for 3 days (reference value: 25.5 +/- 1.9 mg); assay type: functional
Rattus norvegicus [4] = assay: Antiestrogenic activity in immature Wistar rat assessed as reduction of 17beta-estradiol-induced mean uterine weight at 200 molar ratio of compound/17beta-estradiol, sc qd for 3 days (reference value: 64.4 +/- 3.5 mg); assay type: functional
Procedure, shortened: (§2)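 Immature Wistar rats, randomized into groups of 5-6, injected sc daily for 3 days with arachis oil vehicle, 17β-estradiol alone or estradiol plus test compound. Estradiol and compound are given as two separate injections. Estradiol total dose […]. Read-out is uterine weight, reported as mean ± SEM in mg.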

[5] = biological target: T1, Estrogen receptor (Mus musculus); assay: Displacement of [6,7-3H]-17beta-estadiol from estrogen receptor in Tuck No. 1 mouse uterine cytosol at 3.16 molar ratio of compound/radioligand incubated 15 mins prior to radioligand addition measured after 1 hr by liquid scintillation counting relative to control; conditions: Uterus
Procedure, shortened: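 Uteri from Tuck No. 1 mice (6 weeks old, ovariectomized, used 1 week later) pulverized and homogenized at 4 °C in 0.01 M Tris pH 7.4 with EDTA and dithiothreitol; 105000g, 1 h cytosol. Compound preincubated with cytosol 15 min at 5-7 °C, then [6,7-3H]-estradiol added for 1 h. 10-30% sucrose gradients spun 275000g, 15 h; % inhibition computed from 8S-peak cpm normalized to total gradient cpm versus control.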

[6] = biological target: T1, Estrogen receptor (Mus musculus); assay: Displacement of [6,7-3H]-17beta-estadiol from estrogen receptor in Tuck No. 1 mouse uterine cytosol at 10 molar ratio of compound/radioligand incubated 15 mins prior to radioligand addition measured after 1 hr by liquid scintillation counting relative to control; conditions: Uterus; procedure, shortened: as §1
[7] = biological target: T1, Estrogen receptor (Mus musculus); assay: Displacement of [6,7-3H]-17beta-estadiol from estrogen receptor in Tuck No. 1 mouse uterine cytosol at 1 molar ratio of compound/radioligand incubated 15 mins prior to radioligand addition measured after 1 hr by liquid scintillation counting relative to control; conditions: Uterus; procedure, shortened: as §1
Mus musculus [8] = assay: Antiestrogenic activity in immature Tuck No. 1 mouse assessed as reduction of 17beta-estradiol-induced mean uterine weight at 10 molar ratio of compound/17beta-estradiol, sc qd for 3 days (reference value: 25.5 +/- 1.9 mg); assay type: functional
Rattus norvegicus [9] = assay: Antiestrogenic activity in immature Wistar rat assessed as reduction of 17beta-estradiol-induced mean uterine weight at 10 molar ratio of compound/17beta-estradiol, sc qd for 3 days (reference value: 64.4 +/- 3.5 mg); assay type: functional; procedure, shortened: as §2
Mus musculus [10] = assay: Antiestrogenic activity in immature Tuck No. 1 mouse assessed as reduction of 17beta-estradiol-induced mean uterine weight at 100 molar ratio of compound/17beta-estradiol, sc qd for 3 days (reference value: 25.5 +/- 1.9 mg); assay type: functional
Rattus norvegicus [11] = assay: Antiestrogenic activity in immature Wistar rat assessed as reduction of 17beta-estradiol-induced mean uterine weight at 3.16 molar ratio of compound/17beta-estradiol, sc qd for 3 days (reference value: 64.4 +/- 3.5 mg); assay type: functional; procedure, shortened: as §2

Q: For `Cc1cc(O)cc2c1[C@H]1CC[C@]3(C)[C@@H](O)CC[C@H]3[C@@H]1C=C2c1ccccc1`, which Activity [1] is on record?
A: 18%

Q: And the Activity [2]?
A: 87%

Q: And the Activity (Mus musculus [3])?
A: 32.9 mg

Q: What about the Activity (Rattus norvegicus [4]) of the same molecule?
A: 97.1 mg

Q: With `Cc1cc(OCCN(C)C)cc2c1[C@H]1CC[C@]3(C)[C@@H](O)CC[C@H]3[C@@H]1C=C2c1ccccc1` as the molecule, how does the Activity [1] read?
A: 88%

Q: For `C[C@]12CC[C@@H]3c4ccc(O)cc4C(=O)C[C@H]3[C@@H]1CC[C@@H]2O`, which Activity [5] is on record?
A: 38%

Q: With `Cc1cc(O)cc2c1[C@H]1CC[C@]3(C)[C@@H](O)CC[C@H]3[C@@H]1CC2=O` as the molecule, how does the Activity [1] read?
A: 14%

Q: And the Activity [2]?
A: 38%

Q: With `CN(C)CCOc1ccc2c(c1)C(c1ccccc1)=C[C@@H]1[C@@H]2CC[C@]2(C)[C@@H](O)CC[C@@H]12` as the molecule, how does the Activity [1] read?
A: 103%

Q: With `CCN(CC)CCOc1ccc2c(c1)C(Cc1ccccc1)=C[C@@H]1[C@@H]2CC[C@]2(C)[C@@H](O)CC[C@@H]12` as the molecule, how does the Activity [1] read?
A: 89%

Q: How did the Activity [1] turn out when `CCN(CC)CCOc1ccc2c(c1)C(c1ccccc1)=C[C@@H]1[C@@H]2CC[C@]2(C)[C@@H](O)CC[C@@H]12` was run?
A: 101%

Q: With `C[C@]12CC[C@@H]3c4ccc(O)cc4C(c4ccccc4)=C[C@H]3[C@@H]1CC[C@@H]2O` as the molecule, how does the Activity [5] read?
A: 13%

Q: What about the Activity [6] of the same molecule?
A: 3%

Q: And the Activity [7]?
A: 66%

Q: And the Activity (Mus musculus [8])?
A: 28.6 mg

Q: What about the Activity (Rattus norvegicus [9]) of the same molecule?
A: 74.1 mg

Q: For `CN(C)CCOc1ccc2c(c1)C(=O)C[C@@H]1[C@@H]2CC[C@]2(C)[C@@H](O)CC[C@@H]12`, which Activity [1] is on record?
A: 66%

Q: For `C[C@]12CC[C@@H]3c4ccc(O)cc4/C(=N\NC(N)=S)C[C@H]3[C@@H]1CC[C@@H]2O`, which Activity [6] is on record?
A: 54%

Q: What about the Activity (Mus musculus [10]) of the same molecule?
A: 34.3 mg

Q: And the Activity (Rattus norvegicus [11])?
A: 77.7 mg

Q: `C[C@]12CC[C@@H]3c4ccc(O)cc4/C(=N\N4C(=N)SCC4=O)C[C@H]3[C@@H]1CC[C@@H]2O` was tested. Which Activity [6] did it give?
A: 84%

Q: And the Activity (Mus musculus [8])?
A: 28.4 mg
